The text below walks through data of PMC3059335 (Investigational New Drugs, 2010).

A short description of data set [1]: pharmacokinetics of continuous infusion cilengitide. It counts as in vivo, human. Put shortly: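 Test compound given as fixed-dose continuous IV infusion (1–40 mg/hr) via venous access port, diluted in 0.9% NaCl or 5% dextrose; bag changed weekly. Heparinised blood (10 mL) taken day 1 pre-dose and 2 h post-start, then weekly for 4 weeks before and 2 h after bag change. Plasma frozen at −80°C, run in duplicate by HPLC-MS/MS. Steady-state concentration, Vss and clearance reported as mean and SD; Vd assumes 4-h half-life.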

The test system of data set [2] is patients with solid tumors. Description: toxicity monitoring of continuous infusion cilengitide. It counts as in vivo.
Data set [3] has as its system patients with solid tumors. Description: tumor response, radiographic tumor assessment every 8 weeks. It counts as in vivo, human. Put shortly:
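Patients received continuous IV infusion at fixed dose levels of 1, 2, 4, 8, 12, 18, 27 or 40 mg/hr, with the infusion bag replaced weekly; 4-week cycles without a break. Tumors assessed every 8 weeks (every two cycles). Patients with DLT continued at the next lower dose if toxicities had resolved to grade ≤1 and disease had not progressed.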

The test system of data set [4] is αvβ3 and αvβ5-mediated cell adhesion. Particulars: read-out: IC50, inhibition of αvβ3 and αvβ5-mediated cell adhesion; cited from earlier work.
The conditions of data set [5]: human, cited from earlier work.
The test system of data set [6] is patients with advanced solid tumours. Particulars: phase I testing of doses up to 2400 mg/m^2 twice weekly; cited from earlier work.

The structures appear in SMILES notation.

Regarding `CC(C)[C@H]1C(=O)N[C@@H](CCCNC(=N)N)C(=O)NCC(=O)N[C@@H](CC(=O)O)C(=O)N[C@H](Cc2ccccc2)C(=O)N1C` [cilengitide], the “cilengitide clearance, range calculated in our study” value in data set [1] (continuous infusion 1-40 mg/hr, range across dose levels) is 55 – 88 mL/min/m^2. Also, the “accumulation of cilengitide in the plasma over time” value in data set [1] (continuous infusion, weekly sampling in cycle 1) is “no evidence of accumulation”. In addition, the “maximum tolerated dose (MTD)” value in data set [2] (continuous infusion, doses up to 40 mg/hr) was “not reached”. Besides, the treatment-related hypertension result in data set [2] (in vivo) is on record as “did not occur in any patients”. Further, the maximum feasible dose in data set [2] (in vivo, iv) was 40 mg/h. For the same compound, the objective responses entry in data set [3] (17 of the 35 patients assessed at the end of cycle 2) is given as “No objective responses were observed”. In data set [3] (data not shown), the “relationship between dose level or steady state concentration (Css) and change in tumor size after two cycles” value is listed as “no significant relationship”. Further, the “median duration of stable disease” value in data set [3] (two patients, cycle = 4 weeks) is on record as 3.5 cycles. The IC50 in data set [4] is roughly 1000 nM. Further, in data set [5] (in vivo), the clearance is 34-66 mL/min/m^2 and the plasma half-life is 3 to 5 h. Moreover, the “metabolism, drug accumulation, or enterohepatic circulation” value in data set [5] (intermittent dosing) was “no evidence of metabolism, drug accumulation, or enterohepatic circulation”. Besides, the maximally tolerated dose result in data set [6] was “not reached”.
